Source: PubChem BioAssay (several laboratories)
Compounds with a hit are over-represented: about 2.1% of the library has one in this group of screens.
p97 ATPase inh: inhibitors of human p97 ATPase, primary screen, biochemical. AID 1481, 2009. recombinant p97 ATPase, Kinase-Glo ATP luminescence, 3 h. hit rate 0.42% among 220,000. inhibition, % at 8 µM. Transitional endoplasmic reticulum ATPase (Homo sapiens), P55072; in the data active means inhibition above about 15%;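 further: 0% = DMSO vehicle and 100% = wells lacking enzyme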
Runt-CBFb FRET: inhibitors of RUNX1 Runt–CBFb binding, primary screen, biochemical, FRET, Cerulean-Runt, Venus-CBFb, uHTS. Cerulean-Runt/Venus-CBFb FRET ratio 530/480, 1 h. inhibition, % at 20 µM. hit rate 0.46% among 220,000. AID 1496, 2009;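 active means inhibition over about 50% at 20 µM in the single-dose screen, limit read from the data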;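 further: 0% = DMSO wells and 100% = excess unlabeled CBFb competitor control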
Target sequence (Q01196 whole entry, looked up): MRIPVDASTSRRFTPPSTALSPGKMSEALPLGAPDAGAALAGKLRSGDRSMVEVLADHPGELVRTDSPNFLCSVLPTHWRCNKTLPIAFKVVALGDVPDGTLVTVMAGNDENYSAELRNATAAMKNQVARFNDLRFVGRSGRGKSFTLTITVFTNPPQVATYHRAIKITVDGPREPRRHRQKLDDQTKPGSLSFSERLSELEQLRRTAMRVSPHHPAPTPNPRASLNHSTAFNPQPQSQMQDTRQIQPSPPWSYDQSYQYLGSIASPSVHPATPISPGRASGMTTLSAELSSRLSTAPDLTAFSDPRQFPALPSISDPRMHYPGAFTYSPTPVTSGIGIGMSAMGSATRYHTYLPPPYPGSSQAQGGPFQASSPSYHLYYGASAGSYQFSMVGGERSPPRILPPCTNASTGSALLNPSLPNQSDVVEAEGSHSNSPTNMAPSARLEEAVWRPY
Target sequence (Q13951 whole entry, looked up): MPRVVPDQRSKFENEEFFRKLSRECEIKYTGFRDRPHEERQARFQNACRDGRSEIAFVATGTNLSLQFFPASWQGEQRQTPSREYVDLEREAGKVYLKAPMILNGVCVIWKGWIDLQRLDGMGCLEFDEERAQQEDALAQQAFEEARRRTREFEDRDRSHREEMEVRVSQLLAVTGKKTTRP
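Reagent – Venus-CBFb binding partner, 100 nM · Assay system – Cerulean-tagged RUNX1 Runt domain (FRET donor) fusion protein · Input – 100 nM per protein · Incubation – two 1 h room-temperature incubations shielded from light · Measured by – FRET fluorescence · Medium – Tris buffer pH 7.5 with salts and BSA · Benchmarks – unlabeled CBFb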
RanGTP-Imp inh: inhibitors of RanGTP-importin-beta interaction, primary screen, biochemical, FRET, CFP-Ran, YFP-importin-beta, homogeneous; Ran GTPase (GTP-bound) - importin-beta complex; cell-free CFP-Ran/YFP-importin-beta FRET ratio; inhibition, % (no concentration beside the values); hit rate 1.1% among 300,000; AID 2216, 2009;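 active means more than half of the replicate wells show a fall in the fluorescence ratio signal beyond about 16%, limit read from the data, passing the limit was not always enough; inconclusive means exactly half of the replicate wells pass the set limit; inactive means fewer than half of replicates pass the limit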;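 further: 0% = DMSO wells and 100% = Ran loaded with GDP instead of GTP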
Runt-SMMHC FRET: inhibitors of RUNX1 Runt–CBFb-SMMHC binding, primary screen, biochemical, FRET, Cerulean-Runt, Venus-CBFb-SMMHC, uHTS; Cerulean-Runt/Venus-CBFb-SMMHC FRET ratio 530/480, 1 h; inhibition, % at 20 µM; hit rate 0.74% among 220,000;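 active means mean inhibition across duplicate retests at 20 µM reaching about 50%, limit read from the data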;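 further: 0% = DMSO wells and 100% = wells with excess untagged CBFb-SMMHC; inhibitors lower the FRET ratio by blocking Runt binding to CBFb-SMMHC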
Hck Nef HTS: inhibitors of Nef-activated human Hck kinase, primary screen, biochemical, Z-Lyte FRET, 384-well, Hck-YEEI; Tyrosine-protein kinase HCK (Homo sapiens), P08631; Recombinant Hck-YEEI plus Nef, Z-Lyte FRET kinase assay; inhibition, % at 20 µM; hit rate 0.68% among 220,000; AID 463187, 2010;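 active means Hck-Nef kinase inhibition above about 50%, limit read from the data; inactive means inhibition below that limit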;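 further: 0% = DMSO with Hck plus Nef and 100% = Hck alone without Nef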
TbHK1 inh: Trypanosoma brucei hexokinase 1 inhibitors, primary screen, biochemical, G6PDH-coupled NADH absorbance, MLSCN library; recombinant TbHK1, G6PDH-coupled NADH A340; inhibition, % at 10 µM; hit rate 0.11% among 220,000; AID 1430, 2008;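 active means inhibition of 50% or more in the single-dose primary screen; inactive means inhibition below 50%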
An asterisk follows results filed as active.

Screening CCOC(=O)/C(O)=C(\C#N)c1nc2ccccc2[nH]1 returned p97 ATPase inh 8, Runt-CBFb FRET 33, RanGTP-Imp inh 5, Runt-SMMHC FRET 74*, Hck Nef HTS -10 and TbHK1 inh -22.
For Cc1ccc(CN2C(=O)c3ccccc3NC2c2cc(Br)ccc2O)cc1 (stereo unspecified) the results were RanGTP-Imp inh 2.
O=Cc1coc2c(ccc3ccccc32)c1=O was read as RanGTP-Imp inh 37*.
Screening Cc1ccc(C(=O)CSc2ncn[nH]2)cc1 returned p97 ATPase inh -1, Runt-CBFb FRET 6, RanGTP-Imp inh -3, Runt-SMMHC FRET -4, Hck Nef HTS 9 and TbHK1 inh 37.
`CCOC(=O)c1c[nH]c2nc(C)ccc2c1=O` gave p97 ATPase inh -1, Runt-CBFb FRET 7, RanGTP-Imp inh 24*, Runt-SMMHC FRET 30, Hck Nef HTS 10 and TbHK1 inh -5.
`COC(=O)c1sc2nc(C)cc(C)c2c1N` gave p97 ATPase inh 2, Runt-CBFb FRET 1, RanGTP-Imp inh 2, Runt-SMMHC FRET 4, Hck Nef HTS 17 and TbHK1 inh -12.
`O=C(Nc1ccc(N2CCOCC2)c(F)c1)c1cccs1` gave RanGTP-Imp inh 16*.
For CCOc1ccc(C2=C/C(=C/c3cccnc3)C(=O)O2)cc1 the results were p97 ATPase inh 0, Runt-CBFb FRET 12, RanGTP-Imp inh 29*, Runt-SMMHC FRET 78, Hck Nef HTS -3 and TbHK1 inh -11.
For Cc1cc(C)nc(SCc2ccc(C(=O)N/N=C/c3cccc(O)c3O)cc2)n1 the results were p97 ATPase inh 15*, Runt-CBFb FRET 8, RanGTP-Imp inh 1, Runt-SMMHC FRET -1, Hck Nef HTS 4 and TbHK1 inh -3.
Screening CCOC(=O)N1CCN(C(=O)C2CCC(=O)N(Cc3ccc(Cl)cc3)C2)CC1 (stereo unspecified) returned RanGTP-Imp inh -2.
Screening Cc1ncc(CO)c(/C=N/NC(=O)c2ccc(Br)cc2)c1O returned p97 ATPase inh 5, Runt-CBFb FRET 19, RanGTP-Imp inh 21*, Runt-SMMHC FRET 58*, Hck Nef HTS -4 and TbHK1 inh -2.
For O=C(c1cccs1)c1ccc(-c2cccs2)s1 the results were p97 ATPase inh 3, Runt-CBFb FRET 19, RanGTP-Imp inh 42*, Runt-SMMHC FRET 50, Hck Nef HTS 1 and TbHK1 inh 2.
For COc1ccc(N=c2oc3cc(O)ccc3cc2C(=O)NCC2CCCO2)cc1 (stereo unspecified) the results were p97 ATPase inh -5, Runt-CBFb FRET 82*, RanGTP-Imp inh 173*, Runt-SMMHC FRET 64*, Hck Nef HTS 45 and TbHK1 inh -2.
For O=C(O)CCNC1CCCCC1 the results were p97 ATPase inh 2, Runt-CBFb FRET 1, RanGTP-Imp inh 0, Runt-SMMHC FRET -2, Hck Nef HTS 19 and TbHK1 inh -12.
Screening CCOc1ccc2nc(NCCNC(=S)NCCCN(C)C)c(C#N)cc2c1 returned p97 ATPase inh 4, Runt-CBFb FRET 19, RanGTP-Imp inh 93*, Runt-SMMHC FRET 92*, Hck Nef HTS -33 and TbHK1 inh 9.
For COc1ccc(NC(=S)NC2CC3CCCC(C2)N3C2CC2)cc1 (stereo unspecified) the results were p97 ATPase inh 2, Runt-CBFb FRET 0, RanGTP-Imp inh 3, Runt-SMMHC FRET 2, Hck Nef HTS 19 and TbHK1 inh 6.
`O=Cc1ccc(N2N=C(c3ccccc3)CC2c2ccccc2)cc1` (stereo unspecified) gave RanGTP-Imp inh 8.
CCCn1c(=S)[nH]c2cc(C(=O)N(CCO)Cc3ccccc3)ccc2c1=O was read as RanGTP-Imp inh 4.
For Cc1ccc2c(CN3CCN(Cc4ccccc4)CC3)cc(=O)oc2c1 the results were RanGTP-Imp inh 1.
For CCOC(=O)C1CCN(C(=O)COc2ccc3c(C)cc(=O)oc3c2)CC1 the results were RanGTP-Imp inh 3.
Screening CC(C)Cn1c(N)c(C(=O)NCCN2CCOCC2)c2nc3ccccc3nc21 returned p97 ATPase inh -2, Runt-CBFb FRET 9, RanGTP-Imp inh 94*, Runt-SMMHC FRET 95*, Hck Nef HTS 43 and TbHK1 inh -32.
`N#Cc1cnn2c3c(cnc12)C(=O)N1CCc2ccccc2C1C3` (stereo unspecified) gave p97 ATPase inh 4, Runt-CBFb FRET 92*, RanGTP-Imp inh inconclusive, Runt-SMMHC FRET 86*, Hck Nef HTS 21 and TbHK1 inh -6.
Cc1[nH]nc2c1C(c1ccccc1)C1=C(CC(C)(C)CC1=O)N2 (stereo unspecified) was read as p97 ATPase inh 0, Runt-CBFb FRET inactive, RanGTP-Imp inh 4, Runt-SMMHC FRET inactive, Hck Nef HTS 0 and TbHK1 inh -38.
For Cc1ccc2sc3ccc(NC(=O)c4ccccc4Cl)cc3c(=O)c2c1 the results were p97 ATPase inh -2, Runt-CBFb FRET 35, RanGTP-Imp inh 114*, Runt-SMMHC FRET 101*, Hck Nef HTS 8 and TbHK1 inh -1.
For CCC(C(=O)N1CCc2cc(OC)c(OC)cc2C1)c1ccccc1 (stereo unspecified) the results were p97 ATPase inh 1, Runt-CBFb FRET 1, RanGTP-Imp inh 1, Runt-SMMHC FRET 1, Hck Nef HTS 2 and TbHK1 inh 3.
Screening Cc1sc2ncn(CC(=O)NCCCC(=O)N3CCC(C)CC3)c(=O)c2c1C returned RanGTP-Imp inh 1.
CCN1CCN(Cc2c(O)ccc3c(C)cc(=O)oc23)CC1 was read as RanGTP-Imp inh 5.
For N#Cc1cc(Oc2cccc3cccnc23)c(-n2nnc3ccccc32)cc1C#N the results were p97 ATPase inh 6, Runt-CBFb FRET -21, RanGTP-Imp inh 21*, Runt-SMMHC FRET -62, Hck Nef HTS 0 and TbHK1 inh -7.
